ChEMBL document CHEMBL1159119, “Quiquelignan A-H, eight new lignoids from the rattan palm Calamus quiquesetinervius and their antiradical, anti-inflammatory and antiplatelet aggregation activities” (Bioorg Med Chem, 2010)

Test system: not listed separately
Assay: Cytotoxicity against mouse RAW264.7 cells assessed as viable cells after 24 hrs by MTS assay in presence of LPS
Assay type: cell-based
Parameters: concentration or dose not given beside the values
Conditions: read-out: Activity
How it was run: (§1)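 RAW 264.7 cells treated 24 h with compound (0.31–20.0 µg/mL, DMSO 0.2% v/v final), without LPS or with 1 µg/mL LPS. MTS solution (16.7% in RPMI 1640) added for 10 min; absorbance read at 490 nm.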

Row | SMILES | viability at 24 h [%]
1 | COc1cc([C@@H](O)[C@H](COC(=O)c2ccc(O)cc2)Oc2c(OC)cc(/C=C/COC(=O)c3ccc(O)cc3)cc2OC)cc(OC)c1O (relative stereo) | > 85
2 | CCO[C@@H](c1ccc(O)c(OC)c1)[C@@H](COC(=O)c1ccc(O)cc1)Oc1c(OC)cc([C@@H]2CC(=O)c3c(O)cc(O)cc3O2)cc1OC [QUIQUELIGNAN B] | > 85
3 | COc1cc(/C=C/COC(=O)c2ccc(O)cc2)ccc1O[C@@H](COC(=O)c1ccc(O)cc1)[C@@H](O)c1cc(OC)c(O)c(OC)c1 (relative stereo) | > 85
4 | COc1cc([C@H](O)[C@H](COC(=O)c2ccc(O)cc2)Oc2c(OC)cc(/C=C/COC(=O)c3ccc(O)cc3)cc2OC)ccc1O (relative stereo) | > 85
5 | COc1cc(C(=O)C(COC(=O)c2ccc(O)cc2)Oc2c(OC)cc(/C=C/COC(=O)c3ccc(O)cc3)cc2OC)cc(OC)c1O (stereo unspecified) | > 85
6 | CCO[C@H](c1ccc(O)c(OC)c1)[C@@H](CO)Oc1c(OC)cc(-c2cc(=O)c3c(O)cc(O)cc3o2)cc1OC [QUIQUELIGNAN C] | > 85

Test system: not listed separately
Assay: Cytotoxicity against mouse RAW264.7 cells assessed as viable cells after 24 hrs by MTS assay
Assay type: cell-based
Parameters: concentration or dose not given beside the values
Conditions: read-out: Activity
How it was run: as §1

Row | SMILES | viability at 24 h [%]
7 | COc1cc([C@@H](O)[C@H](COC(=O)c2ccc(O)cc2)Oc2c(OC)cc(/C=C/COC(=O)c3ccc(O)cc3)cc2OC)cc(OC)c1O (relative stereo) | > 85
8 | CCO[C@@H](c1ccc(O)c(OC)c1)[C@@H](COC(=O)c1ccc(O)cc1)Oc1c(OC)cc([C@@H]2CC(=O)c3c(O)cc(O)cc3O2)cc1OC [QUIQUELIGNAN B] | > 85
9 | COc1cc(/C=C/COC(=O)c2ccc(O)cc2)ccc1O[C@@H](COC(=O)c1ccc(O)cc1)[C@@H](O)c1cc(OC)c(O)c(OC)c1 (relative stereo) | > 85
10 | COc1cc([C@H](O)[C@H](COC(=O)c2ccc(O)cc2)Oc2c(OC)cc(/C=C/COC(=O)c3ccc(O)cc3)cc2OC)ccc1O (relative stereo) | > 85
11 | COc1cc(C(=O)C(COC(=O)c2ccc(O)cc2)Oc2c(OC)cc(/C=C/COC(=O)c3ccc(O)cc3)cc2OC)cc(OC)c1O (stereo unspecified) | > 85
12 | CCO[C@H](c1ccc(O)c(OC)c1)[C@@H](CO)Oc1c(OC)cc(-c2cc(=O)c3c(O)cc(O)cc3o2)cc1OC [QUIQUELIGNAN C] | > 85

Test system: RAW264.7
Assay: Antiinflammatory activity in mouse RAW264.7 cells assessed as inhibition of LPS-induced NO production by Griess reagent method
Assay type: functional, cell-based
Conditions: not given
How it was run: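 RAW 264.7 cells (1 × 10^5/well) in DMEM with 10% FBS, 5% CO2, 37 °C, pre-incubated overnight. Then 24 h with vehicle or compound (0.31–20.0 µg/mL; DMSO final 0.2% v/v) plus 1 µg/mL E. coli 0127:B8 LPS. Nitrite in supernatant mixed 1:1 with Griess reagent, 5 min, OD 540 nm. IC50 derived; triplicate, mean ± SE.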

Row | SMILES | IC50 [µM]
13 | O=c1c(O)c(-c2ccc(O)c(O)c2)oc2cc(O)cc(O)c12 [QUERCETIN] | 54.3
14 | COc1cc([C@@H](O)[C@H](COC(=O)c2ccc(O)cc2)Oc2c(OC)cc(/C=C/COC(=O)c3ccc(O)cc3)cc2OC)cc(OC)c1O (relative stereo) | 11.8
15 | CCO[C@@H](c1ccc(O)c(OC)c1)[C@@H](COC(=O)c1ccc(O)cc1)Oc1c(OC)cc([C@@H]2CC(=O)c3c(O)cc(O)cc3O2)cc1OC [QUIQUELIGNAN B] | 36
16 | COc1cc(/C=C/COC(=O)c2ccc(O)cc2)ccc1O[C@@H](COC(=O)c1ccc(O)cc1)[C@@H](O)c1cc(OC)c(O)c(OC)c1 (relative stereo) | 101
17 | COc1cc([C@H](O)[C@H](COC(=O)c2ccc(O)cc2)Oc2c(OC)cc(/C=C/COC(=O)c3ccc(O)cc3)cc2OC)ccc1O (relative stereo) | 52.4
18 | COc1cc(C(=O)C(COC(=O)c2ccc(O)cc2)Oc2c(OC)cc(/C=C/COC(=O)c3ccc(O)cc3)cc2OC)cc(OC)c1O (stereo unspecified) | 20
19 | CCO[C@H](c1ccc(O)c(OC)c1)[C@@H](CO)Oc1c(OC)cc(-c2cc(=O)c3c(O)cc(O)cc3o2)cc1OC [QUIQUELIGNAN C] | 63.4

Test system: not listed separately
Assay: Antioxidant activity assessed as superoxide radical scavenging activity by chemiluminescence assay
Assay type: functional
Conditions: not given
How it was run: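 O2•− generated by methylglyoxal plus arginine in PBS pH 7.4, with lucigenin as the CL probe. Ultra-weak photons counted by chemiluminescence analyzer. Trolox positive control; triplicate.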

Row | SMILES | IC50 [µM]
20 | COc1cc([C@@H](O)[C@H](COC(=O)c2ccc(O)cc2)Oc2c(OC)cc(/C=C/COC(=O)c3ccc(O)cc3)cc2OC)cc(OC)c1O (relative stereo) | > 200
21 | CCO[C@@H](c1ccc(O)c(OC)c1)[C@@H](COC(=O)c1ccc(O)cc1)Oc1c(OC)cc([C@@H]2CC(=O)c3c(O)cc(O)cc3O2)cc1OC [QUIQUELIGNAN B] | > 200
22 | Cc1c(C)c2c(c(C)c1O)CCC(C)(C(=O)O)O2 (stereo unspecified) [TROLOX] | 32.8
23 | COc1cc(/C=C/COC(=O)c2ccc(O)cc2)ccc1O[C@@H](COC(=O)c1ccc(O)cc1)[C@@H](O)c1cc(OC)c(O)c(OC)c1 (relative stereo) | > 200
24 | CCO[C@@H](c1ccc(O)c(OC)c1)[C@H](CO)Oc1c(OC)cc([C@@H]2CC(=O)c3c(O)cc(O)cc3O2)cc1OC [QUIQUELIGNAN A] | > 200
25 | COc1cc([C@H](O)[C@H](COC(=O)c2ccc(O)cc2)Oc2c(OC)cc(/C=C/COC(=O)c3ccc(O)cc3)cc2OC)ccc1O (relative stereo) | > 200
26 | COc1cc(C(=O)C(COC(=O)c2ccc(O)cc2)Oc2c(OC)cc([C@@H](O)[C@H](O)COC(=O)c3ccc(O)cc3)cc2OC)cc(OC)c1O (relative stereo) | 53.8
27 | COc1cc(C(=O)C(COC(=O)c2ccc(O)cc2)Oc2c(OC)cc(/C=C/COC(=O)c3ccc(O)cc3)cc2OC)cc(OC)c1O (stereo unspecified) | > 200
28 | CCO[C@H](c1ccc(O)c(OC)c1)[C@@H](CO)Oc1c(OC)cc(-c2cc(=O)c3c(O)cc(O)cc3o2)cc1OC [QUIQUELIGNAN C] | > 200

Test system: not listed separately
Assay: Antiplatelet aggregatory activity in […] assessed as inhibition of collagen-induced platelet aggregation by aggregometry
Assay type: functional
Conditions: Homo sapiens, Plasma

Row | SMILES | IC50 [µM]
29 | COc1cc([C@@H](O)[C@H](COC(=O)c2ccc(O)cc2)Oc2c(OC)cc(/C=C/COC(=O)c3ccc(O)cc3)cc2OC)cc(OC)c1O (relative stereo) | 26.9
30 | CCO[C@@H](c1ccc(O)c(OC)c1)[C@@H](COC(=O)c1ccc(O)cc1)Oc1c(OC)cc([C@@H]2CC(=O)c3c(O)cc(O)cc3O2)cc1OC [QUIQUELIGNAN B] | 43.3
31 | CC(=O)Oc1ccccc1C(=O)O [ASPIRIN] | 75.4
32 | COc1cc(/C=C/COC(=O)c2ccc(O)cc2)ccc1O[C@@H](COC(=O)c1ccc(O)cc1)[C@@H](O)c1cc(OC)c(O)c(OC)c1 (relative stereo) | > 100
33 | CCO[C@@H](c1ccc(O)c(OC)c1)[C@H](CO)Oc1c(OC)cc([C@@H]2CC(=O)c3c(O)cc(O)cc3O2)cc1OC [QUIQUELIGNAN A] | > 100
34 | COc1cc([C@H](O)[C@H](COC(=O)c2ccc(O)cc2)Oc2c(OC)cc(/C=C/COC(=O)c3ccc(O)cc3)cc2OC)ccc1O (relative stereo) | 55.2
35 | COc1cc(C(=O)C(COC(=O)c2ccc(O)cc2)Oc2c(OC)cc(/C=C/COC(=O)c3ccc(O)cc3)cc2OC)cc(OC)c1O (stereo unspecified) | 67.5
36 | CCO[C@H](c1ccc(O)c(OC)c1)[C@@H](CO)Oc1c(OC)cc(-c2cc(=O)c3c(O)cc(O)cc3o2)cc1OC [QUIQUELIGNAN C] | 49.4

Test system: not listed separately
Assay: Antioxidant activity assessed as hydroxyl radical scavenging activity by chemiluminescence assay
Assay type: functional
Conditions: not given
How it was run: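 •OH generated from EDTA, FeSO4 and 3% H2O2 with indoxyl-b-glucuronide as the CL probe. Ultra-weak photon emission read on a high-sensitivity chemiluminescence analyzer. IC50 is the concentration inhibiting 50% of generated •OH. Trolox as positive control; triplicate.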

Row | SMILES | IC50 [µM]
37 | COc1cc([C@@H](O)[C@H](COC(=O)c2ccc(O)cc2)Oc2c(OC)cc(/C=C/COC(=O)c3ccc(O)cc3)cc2OC)cc(OC)c1O (relative stereo) | 12.4
38 | CCO[C@@H](c1ccc(O)c(OC)c1)[C@@H](COC(=O)c1ccc(O)cc1)Oc1c(OC)cc([C@@H]2CC(=O)c3c(O)cc(O)cc3O2)cc1OC [QUIQUELIGNAN B] | 19.9
39 | Cc1c(C)c2c(c(C)c1O)CCC(C)(C(=O)O)O2 (stereo unspecified) [TROLOX] | 4.4
40 | COc1cc(/C=C/COC(=O)c2ccc(O)cc2)ccc1O[C@@H](COC(=O)c1ccc(O)cc1)[C@@H](O)c1cc(OC)c(O)c(OC)c1 (relative stereo) | 19
41 | CCO[C@@H](c1ccc(O)c(OC)c1)[C@H](CO)Oc1c(OC)cc([C@@H]2CC(=O)c3c(O)cc(O)cc3O2)cc1OC [QUIQUELIGNAN A] | 27.4
42 | COc1cc([C@H](O)[C@H](COC(=O)c2ccc(O)cc2)Oc2c(OC)cc(/C=C/COC(=O)c3ccc(O)cc3)cc2OC)ccc1O (relative stereo) | 20.4
43 | COc1cc(C(=O)C(COC(=O)c2ccc(O)cc2)Oc2c(OC)cc([C@@H](O)[C@H](O)COC(=O)c3ccc(O)cc3)cc2OC)cc(OC)c1O (relative stereo) | 6.2
44 | COc1cc(C(=O)C(COC(=O)c2ccc(O)cc2)Oc2c(OC)cc(/C=C/COC(=O)c3ccc(O)cc3)cc2OC)cc(OC)c1O (stereo unspecified) | 27.5
45 | CCO[C@H](c1ccc(O)c(OC)c1)[C@@H](CO)Oc1c(OC)cc(-c2cc(=O)c3c(O)cc(O)cc3o2)cc1OC [QUIQUELIGNAN C] | 15.3

Test system: RAW264.7
Assay: Ratio of IC50 for quercetin to IC50 for drug against LPS-induced NO release in mouse RAW264.7 cells by Griess reagent method
Assay type: functional
Conditions: not given

Row | SMILES | Ratio IC50
46 | COc1cc(C(=O)C(COC(=O)c2ccc(O)cc2)Oc2c(OC)cc(/C=C/COC(=O)c3ccc(O)cc3)cc2OC)cc(OC)c1O (stereo unspecified) | 2.7
